Arrestin-AP2 inh: inhibitors of beta-arrestin/AP2 binding, primary screen, biochemical, GPCR trafficking, flow cytometry | actives 0.31% (n = 340,000) | inhibition, % at 10 µM | FITC-arrestin peptide / GST-AP2 beads; AP2 beta2 appendage carries R879A mutation | AID 504490, 2011 | beta-arrestin 1 C-terminal peptide binding to AP2 beta2-adaptin appendage (human);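 active means inhibition above a set limit, near 3 SD of compounds lacking own fluorescence, cut at about 54% in these data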;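 further: plate controls were DMSO wells for no effect and 5 µM unlabelled arrestin peptide for full effect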
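test system = AP2 appendage R879A on GSH beads | buffer or medium = PBS plus Tween 20 (0.05%) and BSA (0.1%) | incubation = 12 min plus 1 h, RT | detection = bead flow cytometry, FITC channel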
STK33 kinase inh: inhibitors of purified STK33 kinase, primary screen, biochemical, ADP-Glo luminescence, homogeneous, cell-free | actives 0.073% (n = 320,000) | AID 2661, 2010 | Serine/threonine-protein kinase 33 (Homo sapiens), Q9BYT3 | MBP phosphorylation | inhibition, % at 10 µM;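 active means inhibition at or above 25%, using the most active replicate where run in duplicate; inactive means inhibition below 25%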
GSK3B inh: human GSK3beta kinase inhibitors, primary screen, biochemical, cell-free homogeneous, HTS. Glycogen synthase kinase-3 beta (Homo sapiens), P49841. GST-GSK3beta kinase, ADP-Glo luminescence, 60 min; active compounds read low. activity score (negative = inhibition), % at 10 µM. actives 0.038% (n = 300,000);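 active means more than half of replicate wells score below -50%, meaning over 50% inhibition versus plate controls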;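 further: 0% = median DMSO wells and -100% = median GW8510 positive control wells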
Target sequence (P49841 whole entry, looked up): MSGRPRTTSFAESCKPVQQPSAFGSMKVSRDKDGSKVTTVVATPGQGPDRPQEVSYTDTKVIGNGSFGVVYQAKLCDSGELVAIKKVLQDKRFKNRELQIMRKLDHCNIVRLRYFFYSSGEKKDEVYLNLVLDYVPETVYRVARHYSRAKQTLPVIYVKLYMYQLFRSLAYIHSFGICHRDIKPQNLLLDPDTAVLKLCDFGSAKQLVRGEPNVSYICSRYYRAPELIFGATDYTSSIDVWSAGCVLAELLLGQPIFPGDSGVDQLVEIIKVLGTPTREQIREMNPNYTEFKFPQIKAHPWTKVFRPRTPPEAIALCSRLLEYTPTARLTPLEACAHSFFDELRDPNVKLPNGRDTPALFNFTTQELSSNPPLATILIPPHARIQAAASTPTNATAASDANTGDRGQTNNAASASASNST
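test system = GST-tagged human GSK3beta kinase, cell-free | reagent = 25 µM ATP with peptide substrate | dosing = one dose of 10 µM per compound | schedule = 60 min reaction, RT | detection = luminescent ADP-Glo measurement of ADP formed | control set = DMSO neutral wells and GW8510 at 20 µM as positive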
GSK3A inh: blockers of GSK3A enzyme activity – biochemical, luminescence, cell-free homogeneous, HTS, primary screen | Glycogen synthase kinase-3 alpha (Homo sapiens), P49840 | GSK-3 alpha kinase, ADP-Glo luminescence, 60 min | inhibition, % at 10 µM | actives 0.1% (n = 320,000) | AID 2650, 2010;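 active means more than half of replicates show inhibition above 20%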;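 further: GST-tagged GSK-3 alpha with peptide substrate and 25 µM ATP; 0% = DMSO neutral wells and 100% = GW8510 positive control wells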
Rin1-Abl PPI inh: inhibitors of Rin1-Abl protein binding, primary screen, biochemical, TR-FRET; Tyrosine-protein kinase ABL1 (Homo sapiens) + Ras and Rab interactor 1 (Homo sapiens), …; inhibition, % at 7.35 µM; actives 0.4% (n = 360,000); in the data active means inhibition above about 5%, passing the limit was not always enough
Dyrk1A ADPGlo: rat Dyrk1A kinase inhibitors, primary screen, biochemical, single point, plate reader; actives 0.43% (n = 310,000); Dual specificity tyrosine-phosphorylation-regulated kinase 1A (Rattus norvegicus), Q63470; inhibition, % at 12.5 µM; ADP-Glo luminescence, NFATc1 peptide; in the data active means inhibition above about 50%;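 further: plate controls were vehicle with enzyme for no effect and no enzyme for full effect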
* marks the source's active call; other numbers are inactive results; i = inactive; x = no result shown. Sampled rows, rich in hits. Any-hit rate of the full collection: about 0.99%.

SMILES | Arrestin-AP2 inh | STK33 kinase inh | GSK3B inh | GSK3A inh | Rin1-Abl PPI inh | Dyrk1A ADPGlo
CN(C)CCCNc1nc(N)c([N+](=O)[O-])c(NC2CCCCC2)n1 | 1 | 3 | -81* | 98* | -2 | 23
Cc1nc(C)c(-c2csc(NCc3ccco3)n2)s1 | -11 | -1 | -1 | -2 | 0 | 25
CCOC(=O)C(=O)Nc1cc(C)nn1-c1nc2ccccc2[nH]1 | 21 | -3 | 1 | 1 | -1 | 0
CCCn1c(NCc2ccco2)nc2c1c(=O)n(C)c(=O)n2C | 4 | -2 | -7 | 0 | 0 | -2
CCOC(=O)C1=C(COC(=O)Cc2ccccc2[N+](=O)[O-])NC(=O)NC1C (configuration not stated) | x | x | x | x | -2 | x
O=[N+]([O-])c1cc(CN2CCCC2)c2cccnc2c1O | 22 | 0 | x | -5 | 52* | x
CCOC(=O)C1=C(C)Nc2ncnn2C1c1c[nH]c2ccccc12 (configuration not stated) | 32 | -1 | -74* | 71* | 3 | -2
CN(C(=O)COC(=O)c1ccccc1C(=O)c1ccccc1)c1ccccc1 | -2 | -1 | x | 1 | 4 | 4
CN(CCc1ccccc1)C(=O)c1ccc(NC(=O)Cc2ccc(NC(=O)C3CCCN(S(=O)(=O)c4cccc([N+](=O)[O-])c4)C3)cc2)cc1 (configuration not stated) | 39 | x | x | x | 0 | -2
CCCc1cc(=O)oc2cc3occ(C)c3cc12 | 3 | 4 | -5 | 10 | 0 | 21
CCOC(=O)Cc1nnc(NC(=O)COc2ccc(OC)cc2)s1 | 5 | 0 | 0 | -1 | 0 | x
CCN(Cc1ccccc1)C(=O)CC(=O)N(CC)Cc1ccccc1 | 2 | 1 | 1 | 0 | -2 | -4
CCCNCC1COc2ccccc2O1 (configuration not stated) | x | -1 | -52* | 6 | x | x
CC(C)CCNc1nc(N)c([N+](=O)[O-])c(NCCO)n1 | 0 | 3 | -67* | 80* | -1 | x
C/C(=N\NC(=O)c1nnn(-c2nonc2N)c1-c1cccs1)c1cccc(O)c1 | 10 | 0 | 0 | 66* | 7 | 11
Nc1nc(NCCO)nc(NC2CCCCC2)c1[N+](=O)[O-] | 7 | 1 | -11 | 86* | 6 | 1
CCCC1=C(C(=O)OCC)C(c2sccc2C)n2ncnc2N1 (configuration not stated) | 23 | 1 | -34 | 78* | -1 | -3
CC(=O)C1=C(c2ccc(Br)cc2)C(=O)c2ccccc2C1=O | 9 | 0 | 0 | 0 | 1 | 76*
O=C(CCCn1ncn2c(cc3occc32)c1=O)NCc1ccccc1F | -7 | 0 | 3 | -1 | 1 | x
C=CCn1c(CCc2ccccc2)nnc1SCC(N)=O | 30 | 0 | 6 | -2 | -2 | -4
CC/C(=N\NC(=O)C1CCCC1)c1cccc(Br)c1 | -9 | -2 | 2 | x | 4 | -8
COc1cc(O)c2c(c1)OC(C)(C)CC2=O | -3 | -1 | -1 | 2 | 2 | -5
O=C1c2ccccc2-c2onc3ccc(NCCCn4ccnc4)c1c23 | x | 48* | -29 | 63* | x | x
CCCc1cc(-c2[nH]ncc2-c2ccc3c(c2)OCCCO3)c(O)cc1O | 9 | 2 | -3 | 2 | -6 | 58*
C#CCOCCOCCOCCNc1nc(N2CCN(C(=O)CCCCCCCCCCNC(=O)[C@H](CCCCN)n3cc(C)nn3)CC2)nc(N2CCN(C(=O)CCCCCCCCCCNC(=O)[C@@H]([C@H](C)CC)n3cc(CCCCCN)nn3)CC2)n1 | -25 | 14 | x | 33 | 12* | 20
SMILES | Arrestin-AP2 inh | STK33 kinase inh | GSK3B inh | GSK3A inh | Rin1-Abl PPI inh | Dyrk1A ADPGlo
COc1cccc(NC(=O)COc2ccc(C(=O)N3CCN(C)CC3)cc2)c1 | 18 | 1 | 1 | -4 | 4 | -4
CCn1c2ccc(C)cc2c2nc3cc(C(=O)O)ccc3nc21 | -7 | 57* | -5 | 28 | -4 | 28
CC(=O)Oc1ccc2occ(C(=O)c3ccccc3)c2c1 | 3 | 0 | 0 | 13 | -1 | x
O=C(CN1C(=O)CCC1=O)Nc1cccc2c1C(=O)NC2=O | -13 | -1 | -80* | 98* | -1 | 2
O=C1c2ccccc2C(=O)C12OC2c1ccc(Cl)cc1Cl (configuration not stated) | 9 | -1 | x | -1 | 7.2* | -4
CCn1c2ccccc2c(=O)c2ccccc21 | 17 | 31* | -18 | 10 | 2 | 42
CC1=C(C(=O)OC(C)C)C(c2c[nH]c3ccccc23)n2ncnc2N1 (configuration not stated) | 2 | 1 | 0 | 93* | -2 | 5
O=S(=O)(NCc1ccc(F)cc1)c1ccccc1Br | -14 | 0 | x | 1 | 0 | -1
O=C(CCl)Oc1ccc2occ(C(=O)c3cccs3)c2c1 | -9 | 3 | -72* | 70* | -2 | 31
O=c1cc(CO)oc(CN2CCN(c3ccccc3F)CC2)c1O | 6 | -2 | 2 | -1 | 1 | -6
CCOc1ccc(Cc2noc3c2C(=O)CCC3)cc1OCC | -44 | 0 | -1 | 0 | 3 | x
CNC(=O)CSc1nc2nn(-c3ccccc3)c(=O)c-2c2n1CCCCC2 | 2 | -1 | 1 | 4 | -4 | -4
Cc1c(C(=O)N2CCN(c3ncccn3)CC2)oc2ccc(Cl)cc12 | 24 | -1 | x | -4 | -1 | 2
O=C(Cc1ccccc1)NC1(O)C(=O)c2ccccc2C1=O | 7 | -1 | 0 | 3 | 4 | 7
Cc1cc(O)c(CN(C)C)c2c1C(=O)/C(=C/c1ccco1)O2 | -3 | 7 | -12 | 19 | -1 | 10
O=C(c1ccc2c3n(nc2c1)-c1ccccc1CO3)N1CCCCC1 | -7 | 27* | -19 | 32 | -1 | 44
Cc1c(N=O)c(-c2ccccc2)n(O)[n+]1[O-] | x | x | x | x | -2 | x
